{"source": "paper PMC10794003", "about": "(European journal of medicinal chemistry, 2023)", "note": "“Also recorded” adds a separate entry of the source."}
{"system": "Nrf2 target genes GSTM3, NQO1, or HMOX1 in NCM460D cells", "test": "RT-qPCR of Nrf2 target genes in NCM460D cells", "assay_type": "cell-based", "conditions": "24 h incubation at 1, 10 and 100 μM, RT-PCR", "procedure,_shortened": "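NCM460D cells exposed to test compound at 1, 10 and 100 μM for 24 h. Positive controls were a reference Keap1-Nrf2 PPI inhibitor (1, 10, 100 μM) and CDDO (10 and 100 nM); 0.1 % DMSO served as the negative control. RNA was quantified, reverse-transcribed to cDNA, and GSTM3, NQO1 and HMOX1 were measured by RT-qPCR, normalized to endogenous GAPDH.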"}
{"smiles": "Cc1ccc(S(=O)(=O)N(CC(=O)O)c2ccc(N(CC(=O)O)S(=O)(=O)c3ccc(C)cc3)c(OCC(=O)O)c2)cc1", "note": "[8g, 2,2′-((2-(Carboxymethoxy)-1,4-phenylene)bis(tosylazanediyl))diacetic acid]", "transcriptional induction of Nrf2 target genes NQO1, GSTM3 and HMOX1": "less transcriptional induction; also recorded: relatively low expressions"}
{"smiles": "Cc1ccc(S(=O)(=O)N(CC(=O)O)c2cc(CCC(=O)O)c(N(CC(=O)O)S(=O)(=O)c3ccc(C)cc3)c3ccccc23)cc1", "note": "[17b, 2,2′-((2-(2-Carboxyethyl)naphthalene-1,4-diyl)bis(tosylazanediyl))diacetic acid]", "transcriptional induction of Nrf2 target genes NQO1, GSTM3 and HMOX1": "similarly high effects"}
{"smiles": "Cc1ccc(S(=O)(=O)N(CC(=O)O)c2cc(OCC(=O)O)c(N(CC(=O)O)S(=O)(=O)c3ccc(C)cc3)c3ccccc23)cc1", "note": "[compound 18, 2,2′-((2-(Carboxymethoxy)naphthalene-1,4-diyl)bis(tosylazanediyl))diacetic acid]", "transcriptional induction of Nrf2 target genes NQO1, GSTM3 and HMOX1": "similarly high effects"}
